Ends that are not written are not given here.
What was measured:
MIN-6 cells = assay: Insulin secretion of MIN-6 cells; assay type: cell-based; details: 100 nmol/L, 1 h, 8.3 mmol/L GLC and 0.8 mmol/L palmitic acid, MF density 1 T for /MF groups, n = 6
[1] = In vitro release from exosome-SPION; assay type: physicochemical; details: PBS, 37 °C, fitted with OriginPro 2021
Method in brief: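 Test peptide loaded in SPION-decorated exosomes was placed in a dialysis bag (MWCO 80 kD) and incubated at 37 °C in PBS. Samples were withdrawn at selected intervals and peptide was quantified by reverse-phase HPLC on a C18 column. Percent release was calculated as (concentration in PBS × PBS volume) / (concentration in mother liquor × mother liquor volume) × 100%.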

[2] = Pharmacokinetic study after tail vein injection; assay type: in vivo; details: Kunming mice, 5 mg/kg, HPLC, n = 6
Method in brief: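 Kunming mice ([…], 18–22 g) were randomised into groups of six and given 5 mg/kg by tail-vein injection, either as free peptide or as the peptide-equivalent dose in exosome-SPION form. At intervals, 20 μL of tail-vein blood was taken with heparinised micropipettes and mixed into 1 mL PBS. Samples were centrifuged at 10,000 rpm for 10 min, and peptide in the supernatant was quantified by C18 HPLC.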

In the case of “HSDAVFTDNYTRLRKQVAAKKYLQSIKNKRY-NH2 (C-terminus assumed) [BAY 55-9837]”, the “insulin secretion compared to the model group” value (MIN-6 cells) is reported as “significantly enhance insulin secretion”, the “first-order fitted release equation y = a × (1 – exp(−b × x)): a” value [1] is reported as 53.92 and the “time after injection at which it could not be detected in plasma” value [2] is reported as 110 min.

— paper PMC12034843 (Drug Design, Development and Therapy, 2025)
